# Screening results (PubChem BioAssay)
# An excerpt weighted towards active compounds, which were near 4% of everything screened.
# WT yeast gro inh = growth inhibition of WT yeast, mitochondrial fusion screen. 190,000 tested, 2.1% active. AID 1362. inhibition, % at 10 µM. mitochondrial fusion phenotypic screen, WT strain; in the data active means inhibition above about 58%; tested in S. cerevisiae
# Pf gametocyte = P. falciparum stage V gametocyte viability inhibition | P. falciparum stage V gametocytes, ATP luminescence, 24 h | inhibition, % at 10.9 µM | 150,000 tested, 0.065% active;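 active means inhibition above the mean plus 3 SD of compounds within the control limits, set per campaign, cut at about 38% in these data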
# b-catenin transl = alters nuclear translocation of beta-catenin in HeLa cells | 190,000 tested, 0.3% active | immunofluorescence imaging | nuclear translocation activity, % at 5 µM;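 active means nuclear translocation activity above 50% at 5 µM, with a well cell count of 50 or more; inconclusive means wells under 50 cells across six images, flagged as toxic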;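 further: per-cell ratio of nuclear to cytoplasmic median beta-catenin stain intensity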
#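 System: HeLa cells, endogenous beta-catenin; compound dosing: 5 µM primary single dose, 0.1% DMSO, 0.02–20 µM confirmation series; incubation: 24 h compound exposure at 37°C, 5% CO2; signal: beta-catenin immunofluorescence imaging with DAPI; evaluation: % activation, nuclear-to-cytoplasmic median beta-catenin signal ratio per cell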
# KCC2 mod = modulates chloride dependent transport by human KCC2; Q9H2X9; KCC2 cells, thallium flux FluoZin-2 fluorescence; B-score of Tl+ flux slope (higher = more flux/activation; lower = inhibition) at 10 µM; 190,000 tested, 2.2% active; AID 1456;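 active means thallium flux slope and its plate-corrected score both differing from the plate sample mean at a set confidence after two filtering rounds, in either direction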;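 further: slope of fluorescence scaled to starting intensity during 10 to 20 s after thallium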
# Target sequence (Q9H2X9 whole entry, looked up): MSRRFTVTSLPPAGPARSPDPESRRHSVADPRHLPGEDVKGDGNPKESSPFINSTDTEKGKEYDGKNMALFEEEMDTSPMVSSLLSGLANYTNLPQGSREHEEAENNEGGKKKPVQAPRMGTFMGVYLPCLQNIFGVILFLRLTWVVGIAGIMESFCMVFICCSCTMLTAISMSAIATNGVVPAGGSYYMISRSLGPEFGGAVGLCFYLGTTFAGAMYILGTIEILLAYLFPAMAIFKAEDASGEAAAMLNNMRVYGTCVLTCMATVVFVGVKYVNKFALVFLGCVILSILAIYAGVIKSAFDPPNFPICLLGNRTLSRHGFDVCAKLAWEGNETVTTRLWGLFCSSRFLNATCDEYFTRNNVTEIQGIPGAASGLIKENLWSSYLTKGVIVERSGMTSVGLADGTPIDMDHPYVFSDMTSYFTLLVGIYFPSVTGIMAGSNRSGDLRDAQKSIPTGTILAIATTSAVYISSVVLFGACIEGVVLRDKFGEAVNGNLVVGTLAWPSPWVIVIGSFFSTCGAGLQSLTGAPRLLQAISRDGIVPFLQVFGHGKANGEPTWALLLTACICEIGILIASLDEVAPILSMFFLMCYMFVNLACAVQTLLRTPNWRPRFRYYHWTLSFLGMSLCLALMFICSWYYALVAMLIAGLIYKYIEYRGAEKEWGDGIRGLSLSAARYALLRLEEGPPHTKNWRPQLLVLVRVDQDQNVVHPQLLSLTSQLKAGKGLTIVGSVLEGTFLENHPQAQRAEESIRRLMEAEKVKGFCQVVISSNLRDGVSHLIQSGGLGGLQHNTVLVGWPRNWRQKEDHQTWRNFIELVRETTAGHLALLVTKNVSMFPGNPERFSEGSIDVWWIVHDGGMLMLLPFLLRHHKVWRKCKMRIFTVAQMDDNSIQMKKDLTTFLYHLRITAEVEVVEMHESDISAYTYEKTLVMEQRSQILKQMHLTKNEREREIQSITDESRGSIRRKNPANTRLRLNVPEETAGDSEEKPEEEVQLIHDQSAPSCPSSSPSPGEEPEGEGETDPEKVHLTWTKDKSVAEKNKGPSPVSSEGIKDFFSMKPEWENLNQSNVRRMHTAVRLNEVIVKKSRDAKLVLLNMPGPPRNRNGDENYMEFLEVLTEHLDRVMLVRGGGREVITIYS
# MT stabilize HCS = microtubule stabilizers in HeLa cells; HeLa tubulin immunostaining HCS, 24 h; share of cells brighter than vehicle mean+2SD; % tubulin-high responders, % at 10 µM; 200,000 tested, 0.83% active; AID 2205;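 active means plate Z-score above 3 for both tubulin-high and condensed-nucleus cell shares, with cell loss under 80%, at 10 µM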;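 further: anti alpha tubulin signal scored within the nucleus-defined area of each cell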
# KCC2 sec1 = KCC2 (human) modulation, secondary assay; shares compounds with KCC2 mod; 3,700 tested, 15% active; normalised thallium flux (F/F0 slope) at 10 µM; HEK293-KCC2, thallium flux, FluoZin2 fluorescence; hits give high values;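 active means thallium flux slope above the same plate's solvent-only control mean plus 3 SD; inconclusive means the two replicate wells disagree; inactive means no significant difference from solvent-only control wells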
# KCC2 bumet counter = bumetanide-insensitive thallium flux in KCC2 cells with ouabain, counter-screen; HEK293-KCC2 + bumetanide/ouabain, thallium flux FluoZin2; hits give high values; 3,700 tested, 49% active; normalized thallium flux at 10 µM; AID 1714; shares compounds with KCC2 mod;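 active means thallium entry rate above the same plate's blocked-transporter control wells by more than 3 SD; inconclusive means the two repeat wells disagree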;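 further: raw slope of fluorescence over initial fluorescence between 10 and 20 s after thallium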
# KCC2 sec2 = KCC2 (human) modulation, second secondary assay. shares compounds with KCC2 mod. HEK293-KCC2, thallium flux FluoZin2 fluorescence; actives lie on both sides; F/F0 rise rate, 10–20 s post-thallium. normalized thallium flux at 10 µM. 3,700 tested, 23% active. AID 1715;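 active means thallium flux slope more than 3 SD above or below the plate's solvent-only control mean, mostly below; inconclusive means the two repeat wells disagreed; inactive means no significant shift from solvent-only controls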
# HEK293 Tl flux = acts in parental HEK cells, KCC2 counter-screen; shares compounds with KCC2 mod; HEK293 parental cells, thallium flux FluoZin2, ouabain; baseline-ratio fluorescence slope, 10–20 s after thallium; thallium flux rate (normalised fluorescence) at 10 µM; 3,700 tested, 46% active;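 active means thallium flux rate significantly above the same plate's solvent-only control wells, beyond their mean plus 3 SD; inconclusive means the two replicate wells gave conflicting results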
# KCC2 retest ouab = confirmation of human KCC2 modulators with ouabain | raw Tl+ flux slope (below DMSO = inhibition, above = activation) at 10 µM | AID 1717 | HEK293-KCC2, thallium flux FluoZin2 fluorescence; bidirectional: low = inhibitor, high = activator | shares compounds with KCC2 mod | 3,700 tested, 48% active;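 active means thallium flux slope beyond 3 SD from same-plate DMSO control mean in most replicates, usually higher, sometimes lower; inconclusive means repeat tests gave conflicting results; inactive means no significant difference from controls in most replicates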;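 further: slope of initial-normalized fluorescence between seconds 10 and 20 after thallium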
# HEK counter2 = parental HEK flux effect, counter-screen 2; thallium flux slope at 10 µM; shares compounds with KCC2 mod; HEK293 parental, thallium flux FluoZin-2 fluorescence slope; AID 1718; 3,700 tested, 33% active;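 active means thallium flux slope above the same plate's solvent-control mean plus 3 SD in both duplicate wells; inconclusive means duplicate wells that disagreed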;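 further: run without ouabain in cells lacking the KCC2 cotransporter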
# Numbers stand for hits; – = inactive; ? = inconclusive; · = no result shown.
SMILES,WT yeast gro inh,Pf gametocyte,b-catenin transl,KCC2 mod,MT stabilize HCS,KCC2 sec1,KCC2 bumet counter,KCC2 sec2,HEK293 Tl flux,KCC2 retest ouab,HEK counter2
CCNC(=S)N/N=C(\C)c1ccc2ccccc2c1,72.4,·,–,19.6,–,–,0.0335,–,?,0.0314,–
O=C1OCCC1Sc1nc2ccccc2c(=O)n1Cc1ccc(F)cc1 (stereo not given),–,–,·,39,–,0.025,0.14,?,0.062,0.097,0.033
COc1ccc(CCN(C)CC(O)c2ccccc2)cc1OC (stereo not given),–,–,–,–,–,·,·,·,·,·,·
CN(C(=O)c1cnc(N2CCN(c3ncccn3)CC2)c2ccccc12)c1ccc(Cl)cc1,–,–,–,–,–,·,·,·,·,·,·
CCN(CC)CCOC(=O)/C=C/c1ccccc1OC,–,–,–,–,–,·,·,·,·,·,·
Fc1ccc(CNC(=S)Nc2ccc(Cl)cc2Cl)cc1,–,–,–,–,–,·,·,·,·,·,·
CC(Oc1ccccc1)c1ccnc(N)n1 (stereo not given),–,–,–,–,–,·,·,·,·,·,·
O=C(Nn1cnnc1)c1ccc(Cl)c(Cl)c1,·,–,·,·,·,·,·,·,·,·,·
COc1ccc(CN2C3CCCC2CC(NC(=O)Nc2ccccc2C)C3)cc1 (stereo not given),–,·,–,2.55,–,–,–,–,?,–,–
O=C(OCn1ncc(Cl)c(Cl)c1=O)c1cccc(C(F)(F)F)c1,–,·,–,·,–,–,?,–,0.0059,0.015,–
Cc1cccc2c3c([nH]c12)CCNC3,·,–,·,·,·,·,·,·,·,·,·
COc1ccc(/C(C)=N/NC(=S)Nc2cc(C)ccc2C)cc1,67.0,–,–,25.3,–,–,0.0483,0.0458,0.0361,0.0408,0.0376
COc1cc2ccccc2cc1C(=O)NC(=S)Nc1cc(C(=O)O)ccc1C,–,–,–,-6.98,–,–,0.00855,–,–,0.0174,–
O=C(NNC(=S)NC(=O)c1ccccc1[N+](=O)[O-])c1ccc(Cl)cc1Cl,–,·,–,4.95,–,–,0.0155,–,0.0136,?,–
CC(=O)Nc1ccc(C(=O)CSc2nccc(=O)[nH]2)cc1,–,–,–,–,–,·,·,·,·,·,·
O=C(Nc1ccc([N+](=O)[O-])cc1)c1cc(-c2ccccn2)nc2c(Cl)cccc12,–,–,–,–,–,·,·,·,·,·,·
O=C(NCCN1C(=O)C2C3C=CC(C3)C2C1=O)Nc1ccccc1O (stereo not given),–,·,·,–,–,–,?,–,–,–,–
CCOC(=O)N/N=C(\CCC(=O)O)c1cccs1,·,–,–,7.24,·,–,–,–,–,–,–
Cc1nc2c(cnn2-c2ccccc2Cl)c(=O)n1-c1ccc(N2CCC(C)CC2)cc1,–,–,·,·,–,–,–,–,–,–,–
COCCNC(=S)N/N=C(\C)c1cc2ccccc2o1,–,–,–,19,–,–,0.0245,?,0.0224,0.0286,0.0183
C=CCn1c(SCC(=O)Nc2cccc3ccccc23)nnc1-c1cnccn1,–,–,–,-3,–,–,?,–,–,–,–
O=C(NCCc1ccccc1)C(=S)N1CCCCC1,–,–,–,–,–,·,·,·,·,·,·
CN1C(C(=O)NCCc2cccs2)CC2Cn3c(nc4cc5ccccc5cc43)C21 (stereo not given),·,–,–,-2.82,·,–,–,–,–,–,–
Cc1ccc(C(=O)NC(=S)NCC2CCCO2)cc1Br (stereo not given),–,–,·,12,–,–,0.022,–,0.028,0.028,–
Cc1cc(Cl)ccc1NC(=S)NCCCO,–,–,–,–,–,·,·,·,·,·,·
SMILES,WT yeast gro inh,Pf gametocyte,b-catenin transl,KCC2 mod,MT stabilize HCS,KCC2 sec1,KCC2 bumet counter,KCC2 sec2,HEK293 Tl flux,KCC2 retest ouab,HEK counter2
S=C(NCc1cccnc1)Nc1ccc(Oc2ccccc2)cc1,–,–,–,-3.9,–,–,–,0.022,–,?,–
O=C(C(=O)N1CCN(c2ccc(F)cc2)CC1)c1c[nH]c2ccccc12,–,–,–,-3.5,–,–,–,0.025,–,?,–
CC1CCC(C(=O)NNC(=O)c2cc(-c3ccco3)[nH]n2)CC1 (stereo not given),–,–,–,-2.92,–,–,–,–,?,?,–
CN(C)c1cc[n+](CC(=O)Nc2ccc(OC(F)F)cc2)cc1,·,–,–,–,·,·,·,·,·,·,·
CCCCC(=O)NC(=S)NNC(=O)c1ccc(OC)cc1,–,–,–,26.7,–,0.0208,0.0526,–,?,0.0389,?
CCOC(=O)c1cc(CC)sc1/N=C/c1c(O)ccc2ccccc12,–,–,–,–,–,·,·,·,·,·,·
COCCNC(=S)N/N=C(\C)c1cccc(C(F)(F)F)c1,–,–,–,5.79,–,–,0.02,–,0.0124,–,0.0149
COC(=O)CN(c1ccc(F)cc1)S(=O)(=O)c1ccccc1,–,·,·,·,–,·,·,·,·,·,·
CCC(CC)C1C(C#N)=C(N)Oc2n[nH]c(C)c21 (stereo not given),–,–,–,·,–,–,–,–,–,0.016,–
COc1ccc(NC(=O)CSc2nnc(Cc3ccccc3)o2)c(OC)c1,–,–,–,-3.95,–,–,–,–,?,0.0143,–
CCCCCCCCCCNC(=O)C(=O)Nc1ccccn1,–,·,–,·,–,–,–,–,0.0098,–,0.013
COCCNC(=S)N/N=C(\C)c1ccc2cc(OC)ccc2c1,–,–,–,10.5,–,–,0.0353,–,0.0143,0.0323,–
O=C(CCSCCc1ccccn1)Nc1c(F)c(F)c(F)c(F)c1F,–,–,–,–,–,·,·,·,·,·,·
CC1CCCC(NC(=O)COC(=O)CCSc2ccccc2)C1C (stereo not given),–,–,–,·,–,–,–,–,–,0.017,–
CCOC(=O)C1(Cc2ccc(OC)cc2)CCN(C(=O)CN2CCCCC2=O)CC1,–,–,–,–,–,·,·,·,·,·,·
O=C(O)Cc1ccc(NC(=S)Nc2cccc(Cl)c2Cl)cc1,–,·,–,9.56,–,–,0.0105,–,0.0137,?,–
CCCCCC(=O)NC(=S)Nc1ccc(Cl)cn1,–,–,–,8.25,–,–,0.0132,–,0.0161,?,0.0184
